Test results reported in ChEMBL document CHEMBL1123499, “Synthesis, saludiuretic, and antihypertensive activity of 6,7-disubstituted 1(2H)- and 3,4-dihydro-1(2H)-phthalazinones” (1986).

Assays:
Rattus norvegicus [1] = species on record: Rattus norvegicus; experiment: Saluretic activity in rats after 0-24 hours, as sodium ion concentration in urine; type: functional
In short: (§1)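 Male Sabra rats (170-200 g), fasted 18 h, dosed orally 50 mg/kg in saline at 25 mL/kg, eight per compound, two per metabolic cage, no food or water. Urine collected 5 and 24 h after dosing and centrifuged. Chloride titrated with Hg(NO3)2/diphenylcarbazone after HNO3 acidification; Na+ and K+ by atomic absorption.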

Rattus norvegicus [2] = species on record: Rattus norvegicus; experiment: Compound was tested for antihypertensive activity in rat after 1 hr postdose; type: functional
In short: (§2)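 DOCA/saline hypertensive Sprague-Dawley rats (250-350 g), six per group, given 10 mg/kg doca s.c. daily with saline until systolic BP reached 170 mmHg (usually 3-4 weeks). Oral 25 mg/kg in 5 mL/kg 1% methylcellulose. Systolic BP by tail-cuff before and 1, 4, 24 h after; drop reported as mean ± SD.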

Rattus norvegicus [3] = species on record: Rattus norvegicus; experiment: Compound was tested for antihypertensive activity in rat after 4 hr postdose; type: functional; in short: as §2
Rattus norvegicus [4] = species on record: Rattus norvegicus; experiment: Compound was tested for antihypertensive activity in rat after 24 hr postdose; type: functional; in short: as §2
Rattus norvegicus [5] = species on record: Rattus norvegicus; experiment: Saluretic activity in rats after 0-5 hours, as chloride ion concentration in urine; type: functional; in short: as §1
Rattus norvegicus [6] = species on record: Rattus norvegicus; experiment: Saluretic activity in rats after 0-5 hours, as sodium ion concentration in urine; type: functional; in short: as §1
Rattus norvegicus [7] = species on record: Rattus norvegicus; experiment: Saluretic activity in rats after 0-24 hours, as ratio of Na+/K+ ion concentration in urine; type: functional; in short: as §1
Rattus norvegicus [8] = species on record: Rattus norvegicus; experiment: Saluretic activity in rats after 0-5 hours, as ratio of Na+/K+ ion concentration in urine; type: functional; in short: as §1
Rattus norvegicus [9] = species on record: Rattus norvegicus; experiment: Diuretic activity in rats at time intervals of 0-24 hours; type: functional, Urine
In short: (§3)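 Male Sabra rats (170-200 g), starved 18 h, given 50 mg/kg by stomach tube in saline (25 mL/kg load), eight per compound, saline and furosemide controls run alongside. Held two per metabolic cage at 22 °C without food or water. Urine volume measured at 5 and 24 h collections.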

Rattus norvegicus [10] = species on record: Rattus norvegicus; experiment: Saluretic activity in rats after 5-24 hours, as sodium ion concentration in urine; type: functional; in short: as §1
Rattus norvegicus [11] = species on record: Rattus norvegicus; experiment: Saluretic activity in rats after 0-24 hours, as chloride ion concentration in urine; type: functional; in short: as §1
Rattus norvegicus [12] = species on record: Rattus norvegicus; experiment: Saluretic activity in rats after 0-5 hours, as potassium ion concentration in urine; type: functional; in short: as §1
Rattus norvegicus [13] = species on record: Rattus norvegicus; experiment: Saluretic activity in rats after 5-24 hours, as potassium ion concentration in urine; type: functional; in short: as §1
Rattus norvegicus [14] = species on record: Rattus norvegicus; experiment: Saluretic activity in rats after 5-24 hours, as chloride ion concentration in urine; type: functional; in short: as §1
Rattus norvegicus [15] = species on record: Rattus norvegicus; experiment: Saluretic activity in rats after 0-24 hours, as potassium ion concentration in urine; type: functional; in short: as §1
Rattus norvegicus [16] = species on record: Rattus norvegicus; experiment: Saluretic activity in rats after 5-24 hours, as ratio of Na+/K+ ion concentration in urine; type: functional; in short: as §1
Rattus norvegicus [17] = species on record: Rattus norvegicus; experiment: Diuretic activity in rats at time intervals of 5-24 hours; type: functional, Urine; in short: as §3
Rattus norvegicus [18] = species on record: Rattus norvegicus; experiment: Diuretic activity in rats at time intervals of 0-5 hours; type: functional, Urine; in short: as §3

| SMILES | Saluretic activity (Rattus norvegicus [1]) | Decrease in blood pressure (Rattus norvegicus [2]) | Decrease in blood pressure (Rattus norvegicus [3]) | Decrease in blood pressure (Rattus norvegicus [4]) | Saluretic activity (Rattus norvegicus [5]) | Saluretic activity (Rattus norvegicus [6]) | Ratio (Rattus norvegicus [7]) | Ratio (Rattus norvegicus [8]) | Diuretic activity (Rattus norvegicus [9]) | Saluretic activity (Rattus norvegicus [10]) | Saluretic activity (Rattus norvegicus [11]) | Saluretic activity (Rattus norvegicus [12]) | Saluretic activity (Rattus norvegicus [13]) | Saluretic activity (Rattus norvegicus [14]) | Saluretic activity (Rattus norvegicus [15]) | Ratio (Rattus norvegicus [16]) | Diuretic activity (Rattus norvegicus [17]) | Diuretic activity (Rattus norvegicus [18]) |
| --- | --- | --- | --- | --- | --- | --- | --- | --- | --- | --- | --- | --- | --- | --- | --- | --- | --- | --- |
| Cn1ncc2cc(S(N)(=O)=O)c(Cl)cc2c1=O | 7.84 m equiv kg-1 | 29.7 mmHg | 47 mmHg | 19.3 mmHg | 2.22 m equiv kg-1 | 2.58 m equiv kg-1 | 1.52 | 2.1 | 4.8 mL | 5.26 m equiv kg-1 | 7.22 m equiv kg-1 | 1.24 m equiv kg-1 | 3.92 m equiv kg-1 | 5 m equiv kg-1 | 5.16 m equiv kg-1 | 1.34 | 2.6 mL | 2.2 mL |
| NS(=O)(=O)c1cc2c(cc1Cl)CNNC2=O | 10.91 m equiv kg-1 | 24.7 mmHg | 31 mmHg | 27 mmHg | 8.32 m equiv kg-1 | 6.55 m equiv kg-1 | 1.94 | 3 | 12.7 mL | 4.36 m equiv kg-1 | 12.48 m equiv kg-1 | 2.18 m equiv kg-1 | 3.45 m equiv kg-1 | 4.16 m equiv kg-1 | 5.63 m equiv kg-1 | 1.27 | 6.2 mL | 6.5 mL |
| NS(=O)(=O)c1cc2c(O)nncc2cc1Cl | 12.37 m equiv kg-1 | 13.7 mmHg | 33.7 mmHg | 38 mmHg | 9.87 m equiv kg-1 | 8.16 m equiv kg-1 | 2.44 | 3.18 | 11.3 mL | 4.21 m equiv kg-1 | 13.97 m equiv kg-1 | 2.55 m equiv kg-1 | 2.51 m equiv kg-1 | 4.1 m equiv kg-1 | 5.06 m equiv kg-1 | 1.68 | 3.6 mL | 7.7 mL |
| NS(=O)(=O)c1cc2c(cc1Cl)C(=O)NNC2 | 9.07 m equiv kg-1 | 34.7 mmHg | 51 mmHg | 47.7 mmHg | 3.49 m equiv kg-1 | 3.23 m equiv kg-1 | 1.64 | 2.04 | 6.6 mL | 5.84 m equiv kg-1 | 9.77 m equiv kg-1 | 1.58 m equiv kg-1 | 3.94 m equiv kg-1 | 6.28 m equiv kg-1 | 5.52 m equiv kg-1 | 1.48 | 3.7 mL | 2.9 mL |
| Cn1ncc2cc(Cl)c(S(N)(=O)=O)cc2c1=O | 11.1 m equiv kg-1 | 31.7 mmHg | 47.7 mmHg | 26.3 mmHg | 7.27 m equiv kg-1 | 8.7 m equiv kg-1 | 2.33 | 3.27 | 8.8 mL | 2.4 m equiv kg-1 | 9.57 m equiv kg-1 | 2.67 m equiv kg-1 | 2.09 m equiv kg-1 | 2.3 m equiv kg-1 | 4.76 m equiv kg-1 | 1.15 | 2.7 mL | 6.1 mL |
| NS(=O)(=O)c1cc2c(cc1Cl)NCNS2(=O)=O [HYDROCHLOROTHIAZIDE] | – | 28.6 mmHg | 36.7 mmHg | 18 mmHg | – | – | – | – | – | – | – | – | – | – | – | – | – | – |
| NS(=O)(=O)c1cc2cnn(-c3cccc(C(F)(F)F)c3)c(=O)c2cc1Cl | 7.41 m equiv kg-1 | 35.6 mmHg | 54 mmHg | 27.7 mmHg | – | 0.82 m equiv kg-1 | 1.44 | 1.66 | 4.9 mL | – | – | 0.49 m equiv kg-1 | 4.67 m equiv kg-1 | – | 5.16 m equiv kg-1 | 1.41 | 4 mL | 0.9 mL |
| NS(=O)(=O)c1cc2c(cc1Cl)C(=O)N(c1cccc(C(F)(F)F)c1)NC2 | 6.86 m equiv kg-1 | – | – | – | 2.07 m equiv kg-1 | 1.26 m equiv kg-1 | 1.51 | 1.82 | 6.1 mL | 5.6 m equiv kg-1 | 8.73 m equiv kg-1 | 0.69 m equiv kg-1 | 3.84 m equiv kg-1 | 6.66 m equiv kg-1 | 4.53 m equiv kg-1 | 1.46 | 4.5 mL | 1.6 mL |
| Cn1ncc2cc(S(N)(=O)=O)c(Sc3ccccc3)cc2c1=O | 8.6 m equiv kg-1 | – | – | – | 2.33 m equiv kg-1 | 2.05 m equiv kg-1 | 1.86 | 1.7 | 5.9 mL | 6.55 m equiv kg-1 | 8.31 m equiv kg-1 | 1.2 m equiv kg-1 | 3.42 m equiv kg-1 | 5.98 m equiv kg-1 | 4.62 m equiv kg-1 | 1.92 | 3.8 mL | 2.1 mL |
| NNc1nncc2ccccc12 [HYDRALAZINE] | – | 72.4 mmHg | 75.1 mmHg | 35.3 mmHg | – | – | – | – | – | – | – | – | – | – | – | – | – | – |
